Laboratory results as given in ChEMBL document CHEMBL4359903, “1,2,4-Oxadiazole derivatives targeting EGFR and c-Met degradation in TKI resistant NSCLC” (Eur J Med Chem, 2019).
Activity calls are given as the source filed them. No cut-off for these calls is given here.

Assays:
NCI-H1975 = experiment: Antitumor activity against human NCI-H1975 cells harbouring EGFR L858R/T790M double mutant xenografted in athymic Nude-Foxn1nu BALB/c mouse assessed as tumor growth inhibition at 50 mg/kg, po administered once daily via gavage for 20 days in presence of gefitinib measured twice a week by caliper method relative to control; type: functional; conditions: 480 h, read-out: TGI
Summary of the method: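 H1975 subcutaneous xenografts in female nude mice, randomized at about 50 mm3, n = 8 per group. Four arms gavaged once daily for 20 days: vehicle, gefitinib 50 mg/kg, test agent 50 mg/kg, or both at 50 mg/kg each. Tumor volume by calipers (width² × length × 0.52), measured twice weekly.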

[1] = tested on: Epidermal growth factor receptor (Homo sapiens), P00533 [UNDEFINED MUTATION]; experiment: Induction of EGFR E746-A750 deletion/T790M mutant degradation in human CL68 cells assessed as reduction in EGFR expression at 0.2 to 0.6 uM incubated for 48 hrs by Western blot analysis; type: cell-based
Summary of the method: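 After 48 h treatment, cells were scraped and lysed in 1% SDS, 50 mM Tris-HCl pH 8.0, 10 mM EDTA with protease and phosphatase inhibitors. Lysates sonicated, protein measured by BCA, equal amounts run on SDS-PAGE and blotted to nitrocellulose. Primary antibodies (EGFR, c-Met, S473-Akt, Akt, GAPDH) used at 1:1000 overnight at 4 °C, HRP secondaries at 1:5000, ECL detection.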

CL97 = experiment: Antiproliferative activity against human CL97 cells harbouring EGFR G719A/T790M mutant assessed as reduction in cell viability incubated for 72 hrs by MTT assay; type: functional, cell-based; conditions: CL97, 72 h

Chain of Epidermal growth factor receptor (Homo sapiens), P00533 [UNDEFINED MUTATION] (P00533 whole entry, looked up, stated change not applied): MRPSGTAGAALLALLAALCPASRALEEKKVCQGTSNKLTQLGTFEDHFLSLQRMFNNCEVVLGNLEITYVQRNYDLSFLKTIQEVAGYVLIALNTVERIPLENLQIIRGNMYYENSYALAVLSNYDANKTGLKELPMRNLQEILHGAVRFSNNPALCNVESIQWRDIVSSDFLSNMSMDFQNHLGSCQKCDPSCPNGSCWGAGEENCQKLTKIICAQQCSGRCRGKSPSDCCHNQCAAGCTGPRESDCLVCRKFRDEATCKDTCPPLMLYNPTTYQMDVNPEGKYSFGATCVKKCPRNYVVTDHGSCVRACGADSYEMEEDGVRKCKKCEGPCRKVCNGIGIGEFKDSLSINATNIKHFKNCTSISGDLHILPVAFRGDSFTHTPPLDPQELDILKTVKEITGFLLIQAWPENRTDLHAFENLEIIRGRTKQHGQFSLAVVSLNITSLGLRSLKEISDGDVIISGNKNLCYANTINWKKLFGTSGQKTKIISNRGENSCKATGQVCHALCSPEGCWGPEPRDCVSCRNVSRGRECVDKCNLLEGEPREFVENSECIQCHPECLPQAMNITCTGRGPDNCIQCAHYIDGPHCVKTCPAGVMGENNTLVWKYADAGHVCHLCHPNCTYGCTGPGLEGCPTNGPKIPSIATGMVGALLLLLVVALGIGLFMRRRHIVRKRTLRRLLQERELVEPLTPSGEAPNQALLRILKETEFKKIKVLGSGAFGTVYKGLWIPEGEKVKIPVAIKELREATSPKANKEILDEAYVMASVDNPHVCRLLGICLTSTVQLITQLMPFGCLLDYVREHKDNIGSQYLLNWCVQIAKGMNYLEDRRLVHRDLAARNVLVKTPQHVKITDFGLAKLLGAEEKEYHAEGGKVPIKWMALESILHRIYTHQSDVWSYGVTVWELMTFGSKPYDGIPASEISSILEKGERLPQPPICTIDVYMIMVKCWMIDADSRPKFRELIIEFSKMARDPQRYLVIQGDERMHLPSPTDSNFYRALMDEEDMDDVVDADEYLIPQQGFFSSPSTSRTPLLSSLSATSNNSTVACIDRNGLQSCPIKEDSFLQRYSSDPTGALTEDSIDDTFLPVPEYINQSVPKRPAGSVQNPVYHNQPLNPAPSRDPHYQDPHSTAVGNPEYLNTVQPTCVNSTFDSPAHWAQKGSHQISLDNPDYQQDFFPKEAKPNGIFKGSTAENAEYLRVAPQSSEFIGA

**Q.** O=C(Nc1cccc(-c2nc(-c3ccc(NC(=O)c4cccnc4)cc3Cl)no2)c1)Nc1ccc(NC(=O)C2CC2)c(C(F)(F)F)c1 was tested. Which inhibition in vivo at 50 mg/kg (NCI-H1975) did it give?
**A.** 72%

**Q.** And the Activity [1]?
**A.** Active

**Q.** What about the IC50 (CL97) of the same compound?
**A.** 500 nM
